Measured values from ChEMBL document CHEMBL4130626, “α-Arylidene Diacylglycerol-Lactones (DAG-Lactones) as Selective Ras Guanine-Releasing Protein 3 (RasGRP3) Ligands” (J Med Chem, 2018).

Experiments:
[1] = target: Protein kinase C alpha type (Homo sapiens, UniProt P17252); assay: Displacement of [3H]PDBu from full length recombinant human PKCalpha expressed in baculovirus expression system after 5 mins by scintillation counting
How it was run: (§1)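 Competition of [3H]PDBu binding by polyethylene glycol precipitation, with 100 µg/ml phosphatidylserine and ≤0.003% Triton X-100, 5 min at 37 °C. Proteins: full-length purified human PKCα, PKCε; full-length RasGRP1; MBP-RasGRP3 from E. coli BL21(DE3) induced with 0.3 mM IPTG 6 h at room temperature. Ki mean ± SEM of ≥2 experiments, triplicate points.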

[2] = target: T1, Protein kinase C epsilon type (Homo sapiens, UniProt Q02156); assay: Displacement of [3H]PDBu from full length recombinant human PKCepsilon expressed in baculovirus expression system after 5 mins by scintillation counting; how it was run: as §1
T1 sequence (Q02156 whole entry): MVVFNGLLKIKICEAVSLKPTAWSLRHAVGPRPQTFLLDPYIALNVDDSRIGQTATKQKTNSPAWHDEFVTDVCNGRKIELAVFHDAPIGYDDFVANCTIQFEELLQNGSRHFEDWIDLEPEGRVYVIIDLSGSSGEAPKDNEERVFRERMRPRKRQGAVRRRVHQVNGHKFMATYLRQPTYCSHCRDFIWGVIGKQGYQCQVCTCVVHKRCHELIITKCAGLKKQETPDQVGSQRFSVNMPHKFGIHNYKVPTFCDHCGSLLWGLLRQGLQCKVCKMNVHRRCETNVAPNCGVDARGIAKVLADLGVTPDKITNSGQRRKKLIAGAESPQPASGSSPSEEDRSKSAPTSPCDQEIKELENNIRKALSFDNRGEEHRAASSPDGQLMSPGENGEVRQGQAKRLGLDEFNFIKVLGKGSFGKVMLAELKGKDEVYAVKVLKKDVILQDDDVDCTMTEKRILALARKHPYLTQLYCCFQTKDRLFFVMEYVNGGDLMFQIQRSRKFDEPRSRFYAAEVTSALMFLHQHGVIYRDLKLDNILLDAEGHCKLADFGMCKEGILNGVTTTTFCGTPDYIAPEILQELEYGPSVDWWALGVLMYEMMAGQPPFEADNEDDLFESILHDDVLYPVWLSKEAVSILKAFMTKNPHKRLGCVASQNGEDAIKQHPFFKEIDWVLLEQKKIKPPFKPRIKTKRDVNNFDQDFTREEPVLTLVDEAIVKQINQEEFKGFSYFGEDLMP

[3] = target: T2, Ras guanyl-releasing protein 3 (Homo sapiens, UniProt Q8IV61); assay: Displacement of [3H]PDBu from full length MBP-tagged human RasGRP3 expressed in Escherichia coli BL21 (DE3) after 5 mins by scintillation counting; how it was run: as §1
T2 sequence (Q8IV61 whole entry): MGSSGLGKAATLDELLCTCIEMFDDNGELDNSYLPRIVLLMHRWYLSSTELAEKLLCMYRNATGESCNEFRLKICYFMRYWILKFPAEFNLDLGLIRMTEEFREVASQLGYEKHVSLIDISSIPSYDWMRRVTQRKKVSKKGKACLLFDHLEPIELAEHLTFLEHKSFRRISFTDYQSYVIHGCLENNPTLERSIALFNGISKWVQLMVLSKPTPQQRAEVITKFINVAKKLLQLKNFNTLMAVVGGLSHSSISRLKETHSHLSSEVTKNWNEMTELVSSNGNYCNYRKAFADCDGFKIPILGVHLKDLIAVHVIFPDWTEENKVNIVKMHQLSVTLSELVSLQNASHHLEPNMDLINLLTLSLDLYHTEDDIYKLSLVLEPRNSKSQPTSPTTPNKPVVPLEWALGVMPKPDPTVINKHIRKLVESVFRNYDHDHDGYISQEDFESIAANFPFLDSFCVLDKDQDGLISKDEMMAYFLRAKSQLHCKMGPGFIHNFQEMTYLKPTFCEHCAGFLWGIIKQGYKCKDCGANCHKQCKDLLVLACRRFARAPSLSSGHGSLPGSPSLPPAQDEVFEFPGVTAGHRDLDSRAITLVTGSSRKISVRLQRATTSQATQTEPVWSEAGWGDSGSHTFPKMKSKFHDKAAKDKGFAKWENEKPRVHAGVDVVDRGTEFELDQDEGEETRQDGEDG

Homo sapiens = organism: Homo sapiens; assay: Selectivity ratio of Ki for GST-tagged PKCalpha C1 domain to Ki for human RasGRP3 overexpressed in HEK-293 cells

Structure (SMILES)	Ki [1] [nM]	Ki [2] [nM]	Ki [3] [nM]	Ratio Ki (Homo sapiens)
Cn1cc(/C=C2\CC(CO)(COC(=O)/C=C/c3ccccc3)OC2=O)c2ccccc21 (configuration not stated)	439	672	25	–
COc1ccc(/C=C2\CC(CO)(COC(=O)c3ccc(OC)cc3)OC2=O)cc1 (configuration not stated)	84.7	13.4	4.17	–
Cn1cc(/C=C2\CC(CO)(COC(=O)c3ccc(Cl)cc3)OC2=O)c2ccccc21 (configuration not stated)	146	208	11.2	–
CC(C)(C)C(=O)OCC1(CO)C/C(=C\c2ccc(Cl)cc2)C(=O)O1 (configuration not stated)	13.6	2.57	0.53	–
CC(C)CC(CC(C)C)C(=O)OCC1(CO)C/C(=C\c2cn(C)c3ccccc23)C(=O)O1 (configuration not stated)	39	41.5	5.07	–
CCCC(CCC)C(=O)OCC1(CO)C/C(=C\c2cn(C)c3ccccc23)C(=O)O1 (configuration not stated)	31.7	42.8	0.84	–
COc1ccc(C(=O)OCC2(CO)C/C(=C\c3ccc([N+](=O)[O-])cc3)C(=O)O2)cc1 (configuration not stated)	–	–	–	20
CN(C)c1ccc(/C=C2\CC(CO)(COC(=O)c3ccc(Cl)cc3)OC2=O)cc1 (configuration not stated)	25.4	6.39	1.81	–
Cn1cc(/C=C2\CC(CO)(COC(=O)/C=C/c3ccccn3)OC2=O)c2ccccc21 (configuration not stated)	2310	3410	69.7	–
Cn1cc(/C=C/C(=O)OCC2(CO)C/C(=C\c3cn(C)c4ccccc34)C(=O)O2)c2ccccc21 (configuration not stated)	375	780	15.7	–
CC(C)(C)C(=O)OCC1(CO)C/C(=C\c2cn(CC3CC3)c3ccccc23)C(=O)O1 (configuration not stated)	29	60.6	3.58	–
COc1ccc(C(=O)OCC2(CO)C/C(=C\c3ccc(N(C)C)cc3)C(=O)O2)cc1 (configuration not stated)	128	18.2	7.48	–
CN(C)c1ccc(/C=C2\CC(CO)(COC(=O)c3ccc(N(C)C)cc3)OC2=O)cc1 (configuration not stated)	252	39.4	26.8	–
Cn1cc(/C=C2\CC(CO)(COC(=O)C3CCC(C(C)(C)C)CC3)OC2=O)c2ccccc21 (configuration not stated)	31.3	42	2.15	–
CN(C)c1ccc(C(=O)OCC2(CO)C/C(=C\c3ccc(Cl)cc3)C(=O)O2)cc1 (configuration not stated)	30.4	9.5	2.73	–
Cn1cc(/C=C2/CC(CO)(COC(=O)C(C)(C)C)OC2=O)c2cc([N+](=O)[O-])ccc21 (configuration not stated)	> 30000	> 30000	1390	–
CC(C)(C)C(=O)OCC1(CO)C/C(=C\c2ccccn2)C(=O)O1 (configuration not stated)	3640	1120	192	–
CN(C)c1ccc(C(=O)OCC2(CO)C/C(=C\c3ccccn3)C(=O)O2)cc1 (configuration not stated)	1480	328	271	–
COc1ccc(C(=O)OCC2(CO)C/C(=C\c3ccc(Cl)cc3)C(=O)O2)cc1 (configuration not stated)	27.6	7.1	2.25	–
CN(C)c1ccc(C(=O)OCC2(CO)C/C(=C\c3ccc([N+](=O)[O-])cc3)C(=O)O2)cc1 (configuration not stated)	–	–	–	90
Cn1cc(/C=C2/CC(CO)(COC(=O)C(C)(C)C)OC2=O)c2cc(Cl)ccc21 (configuration not stated)	79.1	104	4.32	–

Structure (SMILES)	Ki [1] [nM]	Ki [2] [nM]	Ki [3] [nM]	Ratio Ki (Homo sapiens)
COc1ccc2c(c1)c(/C=C1\CC(CO)(COC(=O)C(C)(C)C)OC1=O)cn2C (configuration not stated)	249	208	4.76	–
CC(C)Cn1cc(/C=C2\CC(CO)(COC(=O)C(C)(C)C)OC2=O)c2ccccc21 (configuration not stated)	15.6	19.4	3.03	–
COc1ccc(/C=C2\CC(CO)(COC(=O)C(C)(C)C)OC2=O)cc1 (configuration not stated)	72	10.1	1.09	–
Cn1nc(/C=C2\CC(CO)(COC(=O)C(C)(C)C)OC2=O)c2ccccc21 (configuration not stated)	184	131	7.22	–
Cn1cc(/C=C2\CC(CO)(COC(=O)C3CCCCC3)OC2=O)c2ccccc21 (configuration not stated)	112	98.2	2.86	–
Cn1cc(/C=C2\CC(CO)(COC(=O)C(C)(C)C)OC2=O)c2cc(Cl)ccc21 (configuration not stated)	42.3	39.3	1.01	–
CC(C)(C)C(=O)OCC1(CO)C/C(=C\c2coc3ccccc23)C(=O)O1 (configuration not stated)	114	35.3	2.8	–
COc1ccc(/C=C2\CC(CO)(COC(=O)c3ccc(Cl)cc3)OC2=O)cc1 (configuration not stated)	30.1	6.8	1.54	–
COc1ccc(C(=O)OCC2(CO)C/C(=C\c3ccccn3)C(=O)O2)cc1 (configuration not stated)	1190	199	89.7	–
CN(C)c1ccc(C(=O)OCC2(CO)C/C(=C\c3cn(C)c4ccccc34)C(=O)O2)cc1 (configuration not stated)	186	220	18.2	–
CC(C)(C)C(=O)OCC1(CO)C/C(=C/c2coc3ccccc23)C(=O)O1 (configuration not stated)	62.5	73.3	11.7	–
O=C1OC(CO)(COC(=O)c2ccc(Cl)cc2)C/C1=C\c1ccc(Cl)cc1 (configuration not stated)	25.2	6.51	2.69	–
CC(C)(C)C(=O)OCC1(CO)C/C(=C/c2csc3ccccc23)C(=O)O1 (configuration not stated)	37	12.5	4.26	–
COc1ccc(/C=C2\CC(CO)(COC(=O)c3ccc(N(C)C)cc3)OC2=O)cc1 (configuration not stated)	82.2	18.3	7	–
CN(C)c1ccc(/C=C2\CC(CO)(COC(=O)C(C)(C)C)OC2=O)cc1 (configuration not stated)	65.9	7.87	1.07	–
Cn1cc(/C=C2\CC(CO)(COC(=O)C(C)(C)C)OC2=O)c2cc([N+](=O)[O-])ccc21 (configuration not stated)	> 30000	> 30000	3490	–
CCCCCCC(=O)OCC1(CO)C/C(=C\c2cn(C)c3ccccc23)C(=O)O1 (configuration not stated)	135	122	5.3	–
CC(C)(C)C(=O)OCC1(CO)C/C(=C\c2csc3ccccc23)C(=O)O1 (configuration not stated)	28.8	8.17	1.67	–
O=C1OC(CO)(COC(=O)c2ccc(Cl)cc2)C/C1=C\c1ccccn1 (configuration not stated)	383	92.3	29	–
COc1ccc(C(=O)OCC2(CO)C/C(=C\c3cn(C)c4ccccc34)C(=O)O2)cc1 (configuration not stated)	446	380	26.5	–
CCCCn1cc(/C=C2\CC(CO)(COC(=O)C(C)(C)C)OC2=O)c2ccccc21 (configuration not stated)	25.6	19.2	1.87	–
